The target of assay [1] is T1, Amine oxidase [flavin-containing] B (Bos taurus, UniProt P56560).
T1 sequence (P56560 whole entry): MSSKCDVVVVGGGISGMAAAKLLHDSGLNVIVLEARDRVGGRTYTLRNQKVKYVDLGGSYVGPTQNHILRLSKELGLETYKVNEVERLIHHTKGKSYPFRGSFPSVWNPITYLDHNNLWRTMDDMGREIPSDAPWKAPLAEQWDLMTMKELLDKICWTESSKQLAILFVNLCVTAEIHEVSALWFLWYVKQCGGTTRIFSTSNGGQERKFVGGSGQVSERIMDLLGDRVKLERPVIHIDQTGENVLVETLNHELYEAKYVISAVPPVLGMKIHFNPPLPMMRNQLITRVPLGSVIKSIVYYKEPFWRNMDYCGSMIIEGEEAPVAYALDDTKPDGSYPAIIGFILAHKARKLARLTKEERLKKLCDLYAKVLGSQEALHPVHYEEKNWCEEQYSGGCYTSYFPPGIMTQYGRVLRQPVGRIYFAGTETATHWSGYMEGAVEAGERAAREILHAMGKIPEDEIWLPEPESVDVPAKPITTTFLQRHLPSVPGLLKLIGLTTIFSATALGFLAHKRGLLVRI
In words: Inhibition of bovine brain mitochondrial Monoamine oxidase B (MAO-B) compared to toloxatone. Put shortly:
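Bovine brain mitochondrial fractions were isolated by the Basford method. To leave MAO-B activity, fractions were preincubated 30 min at 38 °C with 1 μM clorgyline. Inhibitors in DMSO were preincubated 30 min before kynuramine was added, then incubated 30 min more. Fluorimetric read-out was used and Ki values determined.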

Assay [2] deals with T2, Amine oxidase [flavin-containing] A (Bos taurus, UniProt P21398).
T2 sequence (P21398 whole entry): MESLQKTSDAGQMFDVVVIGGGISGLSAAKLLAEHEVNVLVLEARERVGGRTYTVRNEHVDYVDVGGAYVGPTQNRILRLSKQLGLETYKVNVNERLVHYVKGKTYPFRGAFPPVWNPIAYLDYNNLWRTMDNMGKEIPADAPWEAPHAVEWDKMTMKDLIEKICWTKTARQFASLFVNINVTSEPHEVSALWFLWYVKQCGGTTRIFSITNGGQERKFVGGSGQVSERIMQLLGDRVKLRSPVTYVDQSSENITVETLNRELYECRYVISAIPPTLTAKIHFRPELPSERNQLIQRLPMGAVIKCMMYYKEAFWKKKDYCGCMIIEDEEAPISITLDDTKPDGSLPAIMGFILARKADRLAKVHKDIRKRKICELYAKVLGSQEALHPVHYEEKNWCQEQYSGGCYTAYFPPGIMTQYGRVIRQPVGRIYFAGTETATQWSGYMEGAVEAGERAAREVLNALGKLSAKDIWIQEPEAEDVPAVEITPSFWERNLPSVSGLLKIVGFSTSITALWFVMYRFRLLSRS
In words: Inhibition of bovine brain mitochondrial Monoamine oxidase A (MAO-A) compared to toloxatone. A digest of the protocol:
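Bovine brain mitochondria were isolated by the Basford method. To isolate MAO-A, fractions were preincubated 30 min at 38 °C with 1 μM L-deprenyl. Inhibitors in DMSO were preincubated 30 min, then kynuramine substrate was added, with 30 min further incubation. Product was read fluorimetrically and Ki values derived.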

As for `COC[C@H]1CN(n2cccc2)C(=O)O1`, the inhibitory constant (Ki) (usually a dissociation constant, usually derived from enzyme kinetics or from competition with a known ligand) in assay [1] worked out at 50 µM; in assay [2], 4.9 nM.
As for `NC[C@H]1CN(n2cccc2)C(=O)O1`, the Ki in assay [1] was 4.4 µM; in assay [2] it was 53000 nM.
Taken in the same sequence, the figures for `COC[C@@H]1CN(n2cccc2)C(=O)O1` were 23 µM and 1000 nM.
Taken in the same sequence, the figures for `O=C1O[C@H](CO)CN1n1cccc1` were 2 µM and 1200 nM.
Consider `NC[C@@H]1CN(n2cccc2)C(=O)O1`, for which the Ki in assay [1] worked out at 34 µM; in assay [2], 1200 nM.
Taken in the same sequence, the figures for `COC[C@@H]1CN(c2ccc(OCC[C@H](O)C(F)(F)F)cc2)C(=O)O1` [(R/R)BEFLOXATONE] were 0.22 µM and 2.5 nM.
In the case of `[N-]=[N+]=NC[C@@H]1CN(n2cccc2)C(=O)O1`, the Ki was found to be 24 µM in assay [1] and 2500 nM in assay [2].
Taken in the same sequence, the figures for `O=C1O[C@@H](CO)CN1n1cccc1.O=C1O[C@H](CO)CN1n1cccc1` were 2 µM and 270 nM.
Turning to `[N-]=[N+]=NC[C@H]1CN(n2cccc2)C(=O)O1`, the Ki in assay [1] was 200 µM; in assay [2], 200 nM.
Taken in the same sequence, the figures for `O=C1O[C@@H](CO)CN1n1cccc1` were 9 µM and 90 nM.
Taken in the same sequence, the figures for `CN(C)C[C@H]1CN(n2cccc2)C(=O)O1` were 140 µM and 40000 nM.

For the origin of these results see ChEMBL document CHEMBL1135879 (J Med Chem, 2002).
